Results as given in ChEMBL document CHEMBL1949527, “Use of copper(I) catalyzed azide alkyne cycloaddition (CuAAC) for the preparation of conjugated pyrrolo[2,3-a]carbazole Pim kinase inhibitors” (Eur J Med Chem, 2012).

Columns and labels:
PC-3 = test: Cellular uptake in human PC3 cells at 10 uM after 24 hrs by fluorescence microscopy; type: ADME, cell-based; settings: pc-3, 24 h
In short: (§1)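 PC-3 cells in RPMI-1640 with 10% FBS, 2 mM L-glutamine and penicillin/streptomycin were grown overnight on coverslips, then exposed to 10 μM compound in DMSO (vehicle control 0,1% DMSO) for 24 h. Cells were PBS-washed, fixed 15 min in 4% paraformaldehyde and mounted. Fluorescence microscopy used a DAPI filter. Mean intensity was background-corrected and averaged from three regions in two parallel samples.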

[1] = target: T1, Serine/threonine-protein kinase pim-3 (Homo sapiens, UniProt Q86V86); test: Inhibition of human recombinant His6-tagged PIM3 expressed in Sf21 cells assessed as residual activity using RSRHSSYPAGT as substrate at 10 uM after 30 mins
In short: (§2)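 Residual activity at 10 μM inhibitor, run in duplicate. Assay buffer was 50 mM Tris/HCl pH 7.5, 0.1 mM EGTA, 0.1% 2-mercaptoethanol. Reactions were stopped with orthophosphoric acid and spotted onto P81 filters.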

[2] = target: T2, Serine/threonine-protein kinase pim-1 (Homo sapiens, UniProt P11309); test: Inhibition of human recombinant His6-tagged PIM1 expressed in Sf21 cells assessed as residual activity using RSRHSSYPAGT as substrate at 10 uM after 30 mins; in short: as §2
Target sequence in this assay (P11309 whole entry, looked up): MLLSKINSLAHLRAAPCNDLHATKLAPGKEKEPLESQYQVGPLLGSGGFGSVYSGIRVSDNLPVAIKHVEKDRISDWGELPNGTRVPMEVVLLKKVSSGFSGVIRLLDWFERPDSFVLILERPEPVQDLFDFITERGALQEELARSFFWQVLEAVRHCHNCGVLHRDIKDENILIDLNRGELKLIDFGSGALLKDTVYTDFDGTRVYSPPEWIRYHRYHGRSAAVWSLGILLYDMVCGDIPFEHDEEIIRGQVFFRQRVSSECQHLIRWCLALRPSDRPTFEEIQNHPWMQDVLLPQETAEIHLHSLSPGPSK

[3] = target: T1, Serine/threonine-protein kinase pim-3; test: Inhibition of human recombinant His6-tagged PIM3 expressed in Sf21 cells using RSRHSSYPAGT as substrate after 30 mins
[4] = target: T2, Serine/threonine-protein kinase pim-1; test: Inhibition of human recombinant His6-tagged PIM1 expressed in Sf21 cells using RSRHSSYPAGT as substrate after 30 mins
Target sequence in this assay (P11309 whole entry): as the sequence (P11309 whole entry, looked up) above

[5] = target: T3, Serine/threonine-protein kinase pim-2 (Homo sapiens, UniProt Q9P1W9); test: Inhibition of human recombinant PIM2 expressed in Escherichia coli assessed as residual activity using RSRHSSYPAGT as substrate at 10 uM after 30 mins; in short: as §2
Target sequence in this assay (Q9P1W9 whole entry, looked up): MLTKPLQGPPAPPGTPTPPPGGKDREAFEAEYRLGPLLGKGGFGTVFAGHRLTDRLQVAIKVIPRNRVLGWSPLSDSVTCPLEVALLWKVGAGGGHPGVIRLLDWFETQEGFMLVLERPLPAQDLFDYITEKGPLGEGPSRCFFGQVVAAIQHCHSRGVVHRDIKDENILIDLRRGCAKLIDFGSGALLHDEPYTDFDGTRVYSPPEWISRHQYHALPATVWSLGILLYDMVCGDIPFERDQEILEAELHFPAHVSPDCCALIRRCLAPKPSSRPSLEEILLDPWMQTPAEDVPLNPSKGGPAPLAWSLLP

[6] = Drug uptake in human PC3 cell cytoplasm at 10 uM after 24 hrs by fluorescence microscopy; type: ADME, cell-based; settings: pc-3, 24 h; in short: as §1
[7] = Drug uptake in human PC3 cell nucleus at 10 uM after 24 hrs by fluorescence microscopy; type: ADME, cell-based; settings: pc-3, 24 h; in short: as §1
[8] = target: T3, Serine/threonine-protein kinase pim-2; test: Inhibition of human recombinant PIM2 expressed in Escherichia coli using RSRHSSYPAGT as substrate after 30 mins
Target sequence in this assay (Q9P1W9 whole entry): as the sequence (Q9P1W9 whole entry, looked up) above

SMILES | Drug uptake (PC-3) | Activity [1] [%] | Activity [2] [%] | IC50 [3] [nM] | IC50 [4] [nM] | Activity [5] [%] | Drug uptake [6] | Drug uptake [7] | IC50 [8] [nM]
O=Cc1c[nH]c2c1ccc1c3ccccc3[nH]c12 | Not Active | – | – | – | – | – | – | – | –
O=Cc1c[nH]c2c1ccc1c3ccccc3n(CCCCn3cc(CO)nn3)c12 | – | 23 | 8 | 235 | 315 | 36 | – | – | –
[N-]=[N+]=NCCCCn1c2ccccc2c2ccc3c(C=O)c[nH]c3c21 | – | 14 | 9 | 108 | 105 | 22 | – | – | –
CN(C)c1cccc2c(S(=O)(=O)NCc3cn(CCCCn4c5ccccc5c5ccc6c(C=O)c[nH]c6c54)nn3)cccc12 | – | 38 | 17 | – | – | 66 | Active | Not Active | –
O=Cc1cn2c3c1ccc1c4ccccc4n(c13)CCCC2 | – | 1 | 7 | 13 | 8 | 6 | – | – | 350
C[N+](C)(CCO)Cc1cn(CCCCn2c3ccccc3c3ccc4c(C=O)c[nH]c4c32)nn1 | – | 28 | 9 | 490 | 327 | 65 | – | – | –
